# ChEMBL document CHEMBL3046951, “Volatile constituents from the leaves of Callicarpa japonica Thunb. and their antibacterial activities” (2004)
# What was measured:
# Assay type in all cases: functional
# Salmonella typhimurium [1] = assay: Antimicrobial activity against Salmonella enterica subsp. enterica serovar Typhimurium ATCC 14028 assessed as growth inhibition rate at 3.4 mg/l after 72 hr by spectrophotometry; details: ATCC 14028, 72 h, read-out: GI
# Method in brief: (§1)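 Salmonella Typhimurium ATCC 14028 grown in nutrient broth at 30 °C, precultured 24 h, then subcultured 1:100 for 18 h before testing. Single volatile compounds (>95% pure) were added. OD was read every 24 h over 72 h in a Bioscreen C, with 10% Tween 80 as the comparison control.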
# Bacillus cereus [2] = assay: Antimicrobial activity against Bacillus cereus ATCC 11778 assessed as growth inhibition rate at 0.05 mg/l after 72 hr by spectrophotometry; details: ATCC 11778, 72 h, read-out: GI
# Method in brief: (§2)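 Pure volatile compounds (purity >95%; one at 90%) were tested against B. cereus ATCC 11778. The strain was grown at 30 °C in nutrient broth for 24 h, then subcultured for 18 h. Optical density was read in a Bioscreen C every 24 h for 72 h, with 10% Tween 80 as the control.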
# Bacillus cereus [3] = assay: Antimicrobial activity against Bacillus cereus ATCC 11778 assessed as growth inhibition rate at 0.68 mg/l after 72 hr by spectrophotometry; details: ATCC 11778, 72 h, read-out: GI; method in brief: as §2
# Vibrio parahaemolyticus [4] = assay: Antimicrobial activity against Vibrio parahaemolyticus ATCC 33844 assessed as growth inhibition rate at 3.4 mg/l after 72 hr by spectrophotometry; details: ATCC 33844, 72 h, read-out: GI
# Method in brief: (§3)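 Vibrio parahaemolyticus ATCC 33844 grown at 37 °C in tryptic soy broth with 3% (w/v) NaCl, using an 18 h subculture of a 24 h culture. Pure compounds (>95% purity) were tested. Bioscreen C optical density was read every 24 h for 72 h against a 10% Tween 80 control.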
# Bacillus cereus [5] = assay: Antimicrobial activity against Bacillus cereus ATCC 11778 assessed as growth inhibition rate at 3.4 mg/l after 72 hr by spectrophotometry; details: ATCC 11778, 72 h, read-out: GI; method in brief: as §2
# Listeria monocytogenes [6] = assay: Antimicrobial activity against Listeria monocytogenes ATCC 19111 assessed as growth inhibition rate at 6.8 mg/l after 72 hr by spectrophotometry; details: ATCC 19111, 72 h, read-out: GI
# Method in brief: (§4)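 L. monocytogenes was grown at 30 °C in tryptic soy broth, subcultured for 18 h, and exposed to pure volatile compounds (>95% purity). Growth was followed by Bioscreen C optical density every 24 h for 72 h against a 10% Tween 80 control.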
# Escherichia coli [7] = assay: Antimicrobial activity against Escherichia coli O157:H7 ATCC 43894 assessed as growth inhibition rate at 3.4 mg/l after 72 hr by spectrophotometry; details: O157:H7 ATCC 43894, 72 h, read-out: GI
# Escherichia coli [8] = assay: Antimicrobial activity against Escherichia coli O157:H7 ATCC 43894 assessed as growth inhibition rate at 0.12 mg/l after 72 hr by spectrophotometry; details: O157:H7 ATCC 43894, 72 h, read-out: GI
# Staphylococcus aureus [9] = assay: Antimicrobial activity against Staphylococcus aureus ATCC 25923 assessed as growth inhibition rate at 6.8 mg/l after 72 hr by spectrophotometry; details: ATCC 25923, 72 h, read-out: GI
# Method in brief: (§5)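 Staphylococcus aureus ATCC 25923 grown at 37 °C in tryptic soy broth, using an 18 h subculture of a 24 h culture. Individual leaf-volatile compounds (>95% purity) were tested. Bioscreen C optical density was recorded every 24 h for 72 h and compared with a 10% Tween 80 control.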
# Staphylococcus aureus [10] = assay: Antimicrobial activity against Staphylococcus aureus ATCC 25923 assessed as growth inhibition rate at 3.4 mg/l after 72 hr by spectrophotometry; details: ATCC 25923, 72 h, read-out: GI; method in brief: as §5
# Bacillus cereus [11] = assay: Antimicrobial activity against Bacillus cereus ATCC 11778 assessed as growth inhibition rate at 0.025 mg/l after 72 hr by spectrophotometry; details: ATCC 11778, 72 h, read-out: GI; method in brief: as §2
# Listeria monocytogenes [12] = assay: Antimicrobial activity against Listeria monocytogenes ATCC 19111 assessed as growth inhibition rate at 0.025 mg/l after 72 hr by spectrophotometry; details: ATCC 19111, 72 h, read-out: GI; method in brief: as §4
# Vibrio parahaemolyticus [13] = assay: Antimicrobial activity against Vibrio parahaemolyticus ATCC 33844 assessed as growth inhibition rate at 0.12 mg/l after 72 hr by spectrophotometry; details: ATCC 33844, 72 h, read-out: GI
# Listeria monocytogenes [14] = assay: Antimicrobial activity against Listeria monocytogenes ATCC 19111 assessed as growth inhibition rate at 0.68 mg/l after 72 hr by spectrophotometry; details: ATCC 19111, 72 h, read-out: GI; method in brief: as §4
# Vibrio parahaemolyticus [15] = assay: Antimicrobial activity against Vibrio parahaemolyticus ATCC 33844 assessed as growth inhibition rate at 6.8 mg/l after 72 hr by spectrophotometry; details: ATCC 33844, 72 h, read-out: GI; method in brief: as §3
# Bacillus cereus [16] = assay: Antimicrobial activity against Bacillus cereus ATCC 11778 assessed as growth inhibition rate at 6.8 mg/l after 72 hr by spectrophotometry; details: ATCC 11778, 72 h, read-out: GI; method in brief: as §2
# Listeria monocytogenes [17] = assay: Antimicrobial activity against Listeria monocytogenes ATCC 19111 assessed as growth inhibition rate at 0.12 mg/l after 72 hr by spectrophotometry; details: ATCC 19111, 72 h, read-out: GI; method in brief: as §4
# Escherichia coli [18] = assay: Antimicrobial activity against Escherichia coli O157:H7 ATCC 43894 assessed as growth inhibition rate at 0.05 mg/l after 72 hr by spectrophotometry; details: O157:H7 ATCC 43894, 72 h, read-out: GI
# Staphylococcus aureus [19] = assay: Antimicrobial activity against Staphylococcus aureus ATCC 25923 assessed as growth inhibition rate at 0.12 mg/l after 72 hr by spectrophotometry; details: ATCC 25923, 72 h, read-out: GI
# Escherichia coli [20] = assay: Antimicrobial activity against Escherichia coli O157:H7 ATCC 43894 assessed as growth inhibition rate at 0.68 mg/l after 72 hr by spectrophotometry; details: O157:H7 ATCC 43894, 72 h, read-out: GI
# Escherichia coli [21] = assay: Antimicrobial activity against Escherichia coli O157:H7 ATCC 43894 assessed as growth inhibition rate at 6.8 mg/l after 72 hr by spectrophotometry; details: O157:H7 ATCC 43894, 72 h, read-out: GI
# Staphylococcus aureus [22] = assay: Antimicrobial activity against Staphylococcus aureus ATCC 25923 assessed as growth inhibition rate at 0.05 mg/l after 72 hr by spectrophotometry; details: ATCC 25923, 72 h, read-out: GI
# Listeria monocytogenes [23] = assay: Antimicrobial activity against Listeria monocytogenes ATCC 19111 assessed as growth inhibition rate at 3.4 mg/l after 72 hr by spectrophotometry; details: ATCC 19111, 72 h, read-out: GI; method in brief: as §4
# Salmonella typhimurium [24] = assay: Antimicrobial activity against Salmonella enterica subsp. enterica serovar Typhimurium ATCC 14028 assessed as growth inhibition rate at 0.025 mg/l after 72 hr by spectrophotometry; details: ATCC 14028, 72 h, read-out: GI; method in brief: as §1
# Vibrio parahaemolyticus [25] = assay: Antimicrobial activity against Vibrio parahaemolyticus ATCC 33844 assessed as growth inhibition rate at 0.05 mg/l after 72 hr by spectrophotometry; details: ATCC 33844, 72 h, read-out: GI
# Salmonella typhimurium [26] = assay: Antimicrobial activity against Salmonella enterica subsp. enterica serovar Typhimurium ATCC 14028 assessed as growth inhibition rate at 0.05 mg/l after 72 hr by spectrophotometry; details: ATCC 14028, 72 h, read-out: GI; method in brief: as §1
# Salmonella typhimurium [27] = assay: Antimicrobial activity against Salmonella enterica subsp. enterica serovar Typhimurium ATCC 14028 assessed as growth inhibition rate at 6.8 mg/l after 72 hr by spectrophotometry; details: ATCC 14028, 72 h, read-out: GI; method in brief: as §1
# Salmonella typhimurium [28] = assay: Antimicrobial activity against Salmonella enterica subsp. enterica serovar Typhimurium ATCC 14028 assessed as growth inhibition rate at 0.12 mg/l after 72 hr by spectrophotometry; details: ATCC 14028, 72 h, read-out: GI; method in brief: as §1
# Listeria monocytogenes [29] = assay: Antimicrobial activity against Listeria monocytogenes ATCC 19111 assessed as growth inhibition rate at 0.05 mg/l after 72 hr by spectrophotometry; details: ATCC 19111, 72 h, read-out: GI; method in brief: as §4
# Vibrio parahaemolyticus [30] = assay: Antimicrobial activity against Vibrio parahaemolyticus ATCC 33844 assessed as growth inhibition rate at 0.68 mg/l after 72 hr by spectrophotometry; details: ATCC 33844, 72 h, read-out: GI; method in brief: as §3
# Staphylococcus aureus [31] = assay: Antimicrobial activity against Staphylococcus aureus ATCC 25923 assessed as growth inhibition rate at 0.68 mg/l after 72 hr by spectrophotometry; details: ATCC 25923, 72 h, read-out: GI; method in brief: as §5
# Salmonella typhimurium [32] = assay: Antimicrobial activity against Salmonella enterica subsp. enterica serovar Typhimurium ATCC 14028 assessed as growth inhibition rate at 0.68 mg/l after 72 hr by spectrophotometry; details: ATCC 14028, 72 h, read-out: GI; method in brief: as §1
# Vibrio parahaemolyticus [33] = assay: Antimicrobial activity against Vibrio parahaemolyticus ATCC 33844 assessed as growth inhibition rate at 0.025 mg/l after 72 hr by spectrophotometry; details: ATCC 33844, 72 h, read-out: GI
# Staphylococcus aureus [34] = assay: Antimicrobial activity against Staphylococcus aureus ATCC 25923 assessed as growth inhibition rate at 0.025 mg/l after 72 hr by spectrophotometry; details: ATCC 25923, 72 h, read-out: GI
# Bacillus cereus [35] = assay: Antimicrobial activity against Bacillus cereus ATCC 11778 assessed as growth inhibition rate at 0.12 mg/l after 72 hr by spectrophotometry; details: ATCC 11778, 72 h, read-out: GI; method in brief: as §2
# Escherichia coli [36] = assay: Antimicrobial activity against Escherichia coli O157:H7 ATCC 43894 assessed as growth inhibition rate at 0.025 mg/l after 72 hr by spectrophotometry; details: O157:H7 ATCC 43894, 72 h, read-out: GI
compound,measurement,setting,value
"C/C=C/C=C/C=O [2,4-HEXADIENAL]",inhibition of growth at 3.4 µg/mL,Salmonella typhimurium [1],45.1%
same,inhibition of growth at 0.05 µg/mL,Bacillus cereus [2],9.5%
same,inhibition of growth at 0.68 µg/mL,Bacillus cereus [3],45.3%
same,inhibition of growth at 3.4 µg/mL,Vibrio parahaemolyticus [4],98.9%
same,inhibition of growth at 3.4 µg/mL,Bacillus cereus [5],67.3%
same,inhibition of growth at 6.8 µg/mL,Listeria monocytogenes [6],41.4%
same,inhibition of growth at 3.4 µg/mL,Escherichia coli [7],12.7%
same,inhibition of growth at 0.12 µg/mL,Escherichia coli [8],2.1%
same,inhibition of growth at 6.8 µg/mL,Staphylococcus aureus [9],90.9%
same,inhibition of growth at 3.4 µg/mL,Staphylococcus aureus [10],89.4%
same,inhibition of growth at 0.025 µg/mL,Bacillus cereus [11],10.3%
same,inhibition of growth at 0.025 µg/mL,Listeria monocytogenes [12],3.9%
same,inhibition of growth at 0.12 µg/mL,Vibrio parahaemolyticus [13],10.4%
same,inhibition of growth at 0.68 µg/mL,Listeria monocytogenes [14],9.2%
same,inhibition of growth at 6.8 µg/mL,Vibrio parahaemolyticus [15],99.1%
same,inhibition of growth at 6.8 µg/mL,Bacillus cereus [16],100%
same,inhibition of growth at 0.12 µg/mL,Listeria monocytogenes [17],7.5%
same,inhibition of growth at 0.05 µg/mL,Escherichia coli [18],0.5%
same,inhibition of growth at 0.12 µg/mL,Staphylococcus aureus [19],6.9%
same,inhibition of growth at 0.68 µg/mL,Escherichia coli [20],1.9%
same,inhibition of growth at 6.8 µg/mL,Escherichia coli [21],20.2%
same,inhibition of growth at 0.05 µg/mL,Staphylococcus aureus [22],5.3%
same,inhibition of growth at 3.4 µg/mL,Listeria monocytogenes [23],32.4%
same,inhibition of growth at 0.025 µg/mL,Salmonella typhimurium [24],13.2%
same,inhibition of growth at 0.05 µg/mL,Vibrio parahaemolyticus [25],5.8%
same,inhibition of growth at 0.05 µg/mL,Salmonella typhimurium [26],12.9%
same,inhibition of growth at 6.8 µg/mL,Salmonella typhimurium [27],80.6%
same,inhibition of growth at 0.12 µg/mL,Salmonella typhimurium [28],12.2%
same,inhibition of growth at 0.05 µg/mL,Listeria monocytogenes [29],3.9%
same,inhibition of growth at 0.68 µg/mL,Vibrio parahaemolyticus [30],20.3%
same,inhibition of growth at 0.68 µg/mL,Staphylococcus aureus [31],8.8%
same,inhibition of growth at 0.68 µg/mL,Salmonella typhimurium [32],18.4%
same,inhibition of growth at 0.025 µg/mL,Vibrio parahaemolyticus [33],6.2%
same,inhibition of growth at 0.025 µg/mL,Staphylococcus aureus [34],7.8%
same,inhibition of growth at 0.12 µg/mL,Bacillus cereus [35],10.8%
same,inhibition of growth at 0.025 µg/mL,Escherichia coli [36],0.3%
